Assay [1] concerns Rattus norvegicus. The assay can be described thus: Antivasopressor effective dose is defined as the dose that reduces the response seen with 2 units of agonist to equal the response seen with 1 unit of agonist administered before antagonist. It is filed as functional. Put shortly: (§1)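 Intravenous vasopressor assay in phenoxybenzamine-treated rats under urethane anesthesia, agonist USP posterior pituitary reference standard. Effective dose (nmol/kg) cuts the response to 2x units of agonist to that of 1x units given before the antagonist. pA2 = −log(effective dose / 67 mL/kg).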

Assay [2] has as its system Rattus norvegicus. The assay can be described thus: Effective dose is defined as the dose that reduces the response seen with 2 units of agonist to equal the response seen with 1 unit of agonist administered before antagonist. The format is functional.
In assay [3] the test system is Rattus norvegicus. The assay is described as follows: In vivo pA2 value represent the negative logarithm of the effective dose divided by the estimated volume of distribution (67 mL/kg). The format is functional, organism-based.
For assay [4], the system named is Rattus norvegicus. The assay is described as follows: Antivasopressor effective dose is expressed as the dose that reduces the response seen with 2 units of agonist to equal the response seen with 1 unit of agonist administered before antagonist. The format is functional. The gist of the method: as §1
The test system of assay [5] is Rattus norvegicus. The assay is described as follows: Antidiuretic effective dose is expressed as the dose that reduces the response seen with 2 units of agonist to equal the response seen with 1 unit of agonist administered before antagonist. The format is functional, Urine. Put shortly:
(§2)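 Rats under ethanol anesthesia, agonist USP posterior pituitary reference standard. Agonist injected 20 and 50 min after the antagonist. Responses at 20 min were used, or at 50 min for analogues that inhibited more then. Each antagonist was given at two doses, one above and one below the effective dose (nmol/kg). pA2 = −log(effective dose / 67 mL/kg).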

In assay [6] the test system is Rattus norvegicus. The assay is described as follows: In vivo pA2 value represent the negative logarithm of the anti-vasopressor effective dose divided by the estimated volume of distribution (67 mL/kg). It is filed as functional, organism-based. Particulars: read-out: pA2 (converted). Put shortly:
as §1

For assay [7], the system named is Rattus norvegicus. The assay is described as follows: In vivo pA2 value represent the negative logarithm of the antidiuretic effective dose divided by the estimated volume of distribution (67 mL/kg). It is filed as functional, organism-based. The conditions noted are these: Urine, read-out: pA2 (converted). Put shortly: as §2
Assay [8] deals with Rattus norvegicus. The assay can be described thus: Effective dose is defined as the dose that reduces the response seen with 2 units of agonist to equal the response seen with 1 unit of agonist administered before antagonist; agonist. The conditions noted are these: filed as agonist. It is filed as functional, organism-based.

“And” between values parts separate entries of the source, which are not always exact repeats. Equal values may be shown once. *1 amine or outer side, *2 acyl side, *3 side chain or, on linkers, in order; H or OH if unused. Where a SMILES comes first, the peptide text is derived from it. Bridges are numbered along the chain shown (N, C = ends). [ ]: non-standard residue; d: D form. The star is where a group is joined. X1 = O=C(CC1(S[*:2])CCCCC1)[*:1]; Propyl = CCC*; iPr = CC(C)*

The values below come from ChEMBL document CHEMBL1121930, “Design of more potent antagonists of the antidiuretic responses to arginine-vasopressin” (J Med Chem, 1982).

`CC(C)[C@@H]1NC(=O)[C@H](Cc2ccccc2)NC(=O)[C@H](Cc2ccc(O)cc2)NC(=O)CC2(CCCCC2)SSC[C@@H](C(=O)N2CCC[C@H]2C(=O)N[C@H](CCCN=C(N)N)C(=O)NCC(N)=O)NC(=O)[C@H](CC(N)=O)NC1=O` came in with an Effective dose in assay [1] of 1.5 nM/kg.
`CC(C)[C@@H]1NC(=O)[C@H](Cc2ccccc2)NC(=O)[C@@H](Cc2ccc(O)cc2)NC(=O)CC2(CCCCC2)SSC[C@@H](C(=O)N2CCC[C@H]2C(=O)N[C@@H](CCCN=C(N)N)C(=O)NCC(N)=O)NC(=O)[C@H](CC(N)=O)NC1=O`: the Effective dose came out at 2.2 nM/kg in assay [2] and 0.29 nM/kg in assay [1].
A word on the pA2: it is the negative logarithm of the molar antagonist concentration that doubles the agonist concentration needed for the same response. On to `CCOc1ccc(C[C@@H]2NC(=O)CC3(CCCCC3)SSC[C@@H](C(=O)N3CCC[C@H]3C(=O)N[C@@H](CCCN=C(N)N)C(=O)NCC(N)=O)NC(=O)[C@H](CC(N)=O)NC(=O)[C@H](C(C)C)NC(=O)[C@H](Cc3ccccc3)NC2=O)cc1` (Y(Et)FVNCPRG-NH2; linker N-5 via X1), for which the Effective dose came to 1.1 nM/kg in assay [2] and 0.45 nM/kg in assay [1]. Moreover, the pA2 in assay [3] is 7.81 and 8.22.
For the compound `CCOc1ccc(C[C@@H]2NC(=O)CC3(CCCCC3)SSC[C@@H](C(=O)N3CCC[C@H]3C(=O)N[C@H](CCCN=C(N)N)C(=O)NCC(N)=O)NC(=O)[C@H](CC(N)=O)NC(=O)[C@H](C(C)C)NC(=O)[C@H](Cc3ccccc3)NC2=O)cc1` (Y(Et)FVNCP[dR]G-NH2; linker N-5 via X1), the Effective dose came out at 1.8 nM/kg in assay [2] and 0.88 nM/kg in assay [1].
The matching figures for `COc1ccc(C[C@@H]2NC(=O)CC3(CCCCC3)SSC[C@@H](C(=O)N3CCC[C@H]3C(=O)N[C@@H](CCCN=C(N)N)C(=O)NCC(N)=O)NC(=O)[C@H](CC(N)=O)NC(=O)[C@H](C(C)C)NC(=O)[C@H](Cc3ccccc3)NC2=O)cc1` (Y(Me)FVNCPRG-NH2; linker N-5 via X1): 1.2 nM/kg and 0.23 nM/kg.
As to `COc1ccc(C[C@@H]2NC(=O)CC3(CCCCC3)SSC[C@@H](C(=O)N3CCC[C@H]3C(=O)N[C@H](CCCN=C(N)N)C(=O)NCC(N)=O)NC(=O)[C@H](CC(N)=O)NC(=O)[C@H](C(C)C)NC(=O)[C@H](Cc3ccccc3)NC2=O)cc1` (Y(Me)FVNCP[dR]G-NH2; linker N-5 via X1), the Effective dose in assay [4] worked out at 0.54 nM/kg; in assay [5], 4.9 nM/kg. Moreover, the values for the Kb in assay [6] and in assay [7] were 7.94 nM and 64.6 nM, respectively.
Regarding `CCCOc1ccc(C[C@@H]2NC(=O)CC3(CCCCC3)SSC[C@@H](C(=O)N3CCC[C@H]3C(=O)N[C@@H](CCCN=C(N)N)C(=O)NCC(N)=O)NC(=O)[C@H](CC(N)=O)NC(=O)[C@H](C(C)C)NC(=O)[C@H](Cc3ccccc3)NC2=O)cc1` (Y(Propyl)FVNCPRG-NH2; linker N-5 via X1), the figures for the Effective dose in assay [2] and in assay [1] were 1.7 nM/kg and 0.51 nM/kg, respectively.
The matching figures for `CC(C)Oc1ccc(C[C@@H]2NC(=O)CC3(CCCCC3)SSC[C@@H](C(=O)N3CCC[C@H]3C(=O)N[C@@H](CCCN=C(N)N)C(=O)NCC(N)=O)NC(=O)[C@H](CC(N)=O)NC(=O)[C@H](C(C)C)NC(=O)[C@H](Cc3ccccc3)NC2=O)cc1` (Y(iPr)FVNCPRG-NH2; linker N-5 via X1): 1.6 nM/kg and 0.28 nM/kg.
As to `CC(C)Oc1ccc(C[C@@H]2NC(=O)CC3(CCCCC3)SSC[C@@H](C(=O)N3CCC[C@H]3C(=O)N[C@H](CCCN=C(N)N)C(=O)NCC(N)=O)NC(=O)[C@H](CC(N)=O)NC(=O)[C@H](C(C)C)NC(=O)[C@H](Cc3ccccc3)NC2=O)cc1` (Y(iPr)FVNCP[dR]G-NH2; linker N-5 via X1), the Effective dose in assay [2] turned out to be 2.2 nM/kg; in assay [1] it was 0.46 nM/kg.
The compound `CC(C)[C@@H]1NC(=O)[C@H](Cc2ccccc2)NC(=O)[C@H](Cc2ccc(O)cc2)NC(=O)CC2(CCCCC2)SSC[C@@H](C(=O)N2CCC[C@H]2C(=O)N[C@@H](CCCN=C(N)N)C(=O)NCC(N)=O)NC(=O)[C@H](CC(N)=O)NC1=O` (stereo in doubt) [listing 1 of 2 here] yielded an Effective dose in assay [1] of 0.76 nM/kg.
On to `CC(C)[C@@H]1NC(=O)[C@H](Cc2ccccc2)NC(=O)[C@H](Cc2ccc(O)cc2)NC(=O)CC2(CCCCC2)SSC[C@@H](C(=O)N2CCC[C@H]2C(=O)N[C@@H](CCCN=C(N)N)C(=O)NCC(N)=O)NC(=O)[C@H](CC(N)=O)NC1=O` (stereo in doubt) [listing 2 of 2 here], for which the Effective dose result in assay [8] is “Agonist”.
Turning to `CC(C)[C@@H]1NC(=O)[C@H](Cc2ccccc2)NC(=O)[C@H](Cc2ccc(O)cc2)NC(=O)CC2(CCCCC2)SSC[C@@H](C(=O)N2CCC[C@H]2C(=O)N[C@@H](CCCN=C(N)N)C(=O)NCC(N)=O)NC(=O)[C@H](CC(N)=O)NC1=O` (stereo in doubt; 9), the Effective dose in assay [2] turned out to be 6.3 nM/kg; in assay [1], 0.6 nM/kg.
